We go through six compounds from publication PMC6467359 (Toxicological Research, 2019).

The test system of data set [1] is SKOV-3 cells. The experiment in a line: MTT assay of cell viability and proliferation, SKOV-3. In kind it is cell-based, human. The conditions noted are these: for cytotoxicity to SKOV-3 cells relative to apigenin: ratio of IC50 values. An outline of the steps:
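SKOV-3 cells were seeded at 5 × 10^3 cells/well in McCoy's 5A with 10% FCS, cultured overnight, then exposed to a range of concentrations, or to 0.1% DMSO control, for 24, 48 and 72 hr. MTT was added for 3 hr, formazan was dissolved in DMSO, and A560 was read. Viability was expressed relative to control, and IC50 was read from the plot of % viable cells versus concentration; three independent repeats.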
On the technique in general: Tetrazolium dyes change colour on reduction, which living cells bring about.

Data set [2] has as its system WI-38 cells. The experiment in a line: MTT assay of cell viability, WI-38 lung fibroblasts. It counts as cell-based, human. Particulars: for IC50: read-out: IC50 value, WI-38 cells. An outline of the steps: (§1)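 Untransformed human fibroblasts (CCD-986Sk skin, WI-38 lung) in MEM with 10% FCS were seeded at 1 × 10^4 cells/well, cultured overnight, then exposed to graded concentrations, or to 0.1% DMSO control, for 24 hr at 37°C, 5% CO2. MTT was added for 3 hr, formazan was dissolved in DMSO, and A560 was read. Survival was expressed relative to control, and IC50 was taken from the viability-versus-concentration plot; three independent repeats.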

Data set [3] concerns CCD-986Sk cells. Put plainly: MTT assay of cell viability, CCD-986Sk skin fibroblasts. The conditions noted are these: for toxicity to CCD-986Sk cells: 24 hr of exposure. It counts as cell-based, human. An outline of the steps:
as §1

Data set [4] deals with NFκB. The experiment in a line: RT-qPCR transcript expression in SKOV-3 cells, NFκB. In kind it is cell-based, human. The conditions noted are these: SKOV-3, 24 hr, 7.309 μM.
For data set [5], the system named is COX2. Put plainly: RT-qPCR transcript expression in SKOV-3 cells, COX2. Particulars: SKOV-3, 24 hr, 7.309 μM, p < 0.05. It counts as cell-based, human. An outline of the steps: (§2)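 SKOV-3 cells were seeded at 5 × 10^5 in 5 mL flasks and treated for 24 hr in 0.1% DMSO (vehicle control). Total RNA was column-extracted. One-step SYBR RT-qPCR used 20 ng RNA and 0.4 μM each primer: RT at 42°C for 5 min, 95°C for 10 s, then 40 cycles of 95°C 10 s / 60°C 30 s, with melt-curve check. Expression was normalised to GAPDH and compared with control; three independent repeats, one-way ANOVA with Tukey test.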

Data set [6] deals with caspase-3. Put plainly: Caspase-3 colorimetric activity assay in treated SKOV-3 cells. It counts as cell-based, human. Particulars: α-mangostin 7.309 μM. An outline of the steps:
(§3)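 SKOV-3 cells (McCoy's 5A, 10% FCS, 37°C, 5% CO2) were seeded at 5 × 10^5 in 5 mL flasks overnight, then treated in 0.1% DMSO vehicle (DMSO-only control) for 12 and 24 hr. Cells were trypsinized and lysed on ice, and 100 μg protein was taken per well. Reactions used 10 mM DTT final and caspase-specific colorimetric substrate, 37°C for 1–2 hr, read at 400–405 nm. Done in triplicate.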

Data set [7] deals with SKOV-3 cells. The experiment in a line: Cell imaging. In kind it is cell-based, human. Particulars: for morphological change of treated SKOV-3 cells: 48 hr, 200× magnification, α-mangostin 7.309 μM, apigenin 18.502 μM, doxorubicin 0.431 μM.
Data set [8] concerns SKOV-3 cells. Put plainly: Cell cycle analysis by PI staining and flow cytometry. It counts as cell-based, human. (In flow cytometry, cells or beads pass a laser one at a time.)
Data set [9] relates to SKOV-3 ovarian cancer cells. Particulars: 0.033–1.0 mg/mL, 24 hr of exposure ref 10; cited from earlier work.
Data set [10] deals with ES2 ovarian cancer cells. Particulars: 0.033–1.0 mg/mL, 24 hr of exposure ref 10; cited from earlier work.
Data set [11] concerns ovarian cancer cell line A2780. The conditions noted are these: read-out: half maximal inhibitory concentration (IC50); A2780 ref 9; cited from earlier work.
In data set [12] the test system is caspase-9. Put plainly: Caspase-9 colorimetric activity assay in treated SKOV-3 cells. Particulars: SKOV-3, 24 hr. It counts as cell-based, human. An outline of the steps: as §3
In data set [13] the test system is BCL2. Put plainly: RT-qPCR transcript expression in SKOV-3 cells, BCL2. In kind it is cell-based, human. Particulars: SKOV-3, 24 hr, 18.502 μM, p < 0.01. An outline of the steps: as §2
Background: Quantitative PCR measures a nucleic acid by following its amplification.

Setting [14] is: Homo sapiens, SK-OV-3, 24 h, read-out: IC50 value at an incubation time of 24 hr.
[15] abbreviates: Homo sapiens, SK-OV-3, 48 h, read-out: IC50 value at an incubation time of 48 hr.
Setting [16] is: Homo sapiens, SK-OV-3, 72 h, read-out: IC50 value at an incubation time of 72 hr.

Like-named read-outs stand apart in the source and are kept apart here.

Take `COc1c(O)cc2oc3cc(O)c(CC=C(C)C)c(O)c3c(=O)c2c1CC=C(C)C` [α-Mangostin]: the “cytotoxicity to SKOV-3 cells relative to apigenin” value in [1] (24 hr) came out at 10.8 fold; in [1] (72 hr) it was 5.9 fold. Besides, the IC50 in data set [1] (read-out: IC50 value at an incubation time of 24 hr, SKOV-3 cells, MTT, 24 hr) came out at 2.47 ± 0.338 µM; in [1] (read-out: IC50 value at an incubation time of 48 hr, SKOV-3 cells, MTT, 48 hr), 2.98 ± 0.054 µM; in [1] (read-out: IC50 value at an incubation time of 72 hr, SKOV-3 cells, MTT, 72 hr), 3.06 ± 0.349 µM; in data set [2] (24 hr of treatment, MTT), 1.5 ± 0.464 µM; in data set [3] (read-out: IC50 value, CCD-986Sk cells, 24 hr of treatment, MTT) it was 9.8 ± 3.17 µM. For the same compound, in data set [3] (24 hr), the “concentration safe for CCD-986Sk skin fibroblasts” value was “less than 6.091 μM”. Also, the “cytotoxicity in CCD-986Sk cells, fold less than in SKOV-3 cells” value in data set [3] (24 hr) was “about 4 fold”. Besides, the “NFκB transcript expression level relative to control” value in [4] is listed as “remained the same as in the control cells”. For the same compound, the “COX2 transcript expression level relative to control” value in data set [5] is listed as “upregulation was significant”. For the same compound, in data set [6] (SKOV-3, 12 hr), the “caspase-3 activity vs control” value is “significantly (p < 0.05) increased”. The “morphological change of treated SKOV-3 cells” value (from here on “morphological change”) in [7] is recorded as “mostly damaged”. For the same compound, in data set [7] (SKOV-3, 5 × 10^5 cells in 5 mL, T25 flasks), the “effect at the small-scale IC50 value in larger-scale cultures” value was “not effective at all”. The cell cycle arrest result in data set [8] (SKOV-3, after 24 hr of exposure, 7.309 μM) is “induced arrest at the G2/M phase”.
With `CC(=O)OCO/N=[N+](\[O-])NC(C)C` [O^2-(acetoxymethyl)-1-(isopropylamino)diazen-1-ium-1,2-diolate], the effect on proliferation entry in data set [9] and in [10] was “reduced the proliferation” throughout.
In the case of `COc1cccc2c1C(=O)c1c(O)c3c(c(O)c1C2=O)C[C@@](O)(C(=O)CO)C[C@@H]3O[C@H]1C[C@H](N)[C@H](O)[C@H](C)O1` [Doxorubicin, reference compound], the IC50 in [1] (setting [14]) amounted to 0.534 ± 0.084 µM; in data set [1] (setting [15]), 0.343 ± 0.023 µM; in data set [1] (setting [16]), 0.117 ± 0.008 µM; in data set [2] (Homo sapiens, WI-38, 24 h), 0.604 ± 0.156 µM. Besides, the “toxicity to CCD-986Sk cells” value in data set [3] is recorded as “did not affect the growth”. For the same compound, the “caspase-3 activity vs control” value in data set [6] (SKOV-3, 24 hr, apigenin 18.502 μM, doxorubicin 0.431 μM) is listed as “not significant”. Further, the “morphological change” value in [7] was “some cell blebbing”.
`CCCCCCCCC(OCCC(C)C)c1ccc2c(c1OC)/C(=N/O)C=C/C2=N\O` (stereo not shown) [(1E,4E)-6-(1-(isopentyloxy)nonyl)-5-methoxynaphthalene-1,4-dione dioxime]: in data set [11], the IC50 was 8.26 ± 0.22 µM.
As to `O=c1cc(-c2ccc(O)cc2)oc2cc(O)cc(O)c12` [Apigenin], in data set [12], the “caspase-9 level (activity) vs control” value is listed as “statistically significant (p < 0.01)”. In addition, the “BCL2 transcript expression level relative to control” value in [13] is “upregulation was significant”. Further, the IC50 in data set [1] (setting [14]) stood at 26.5 ± 6.02 µM; in [1] (setting [15]), 21.2 ± 5.25 µM; in data set [1] (setting [16]), 18.2 ± 3.1 µM; in data set [2] (Homo sapiens, WI-38, 24 h), 36.9 ± 0.971 µM. Further, the “concentration nontoxic to the cells” value in data set [2] (WI-38, 24 hr) is reported as “up to 27.753 μM”. Further, the “concentration that did not affect cell growth” value in [2] (WI-38, 24 hr) is 1156 to 2313 nM. The “toxicity to CCD-986Sk cells” value in data set [3] is “nontoxic”. Also, the cell survival in [3] (CCD-986Sk, 24 hr, 92.510 μM) came to 70%. For the same compound, the relative cell survival in data set [3] (CCD-986Sk, 24 hr, 1.156–55.506 μM) came to 100%. Besides, in data set [7], the “morphological change” value is listed as “Cell shrinkage”. Besides, the “cell cycle arrest (G2/M phase)” value in data set [8] (SKOV-3, after 48 hr of exposure, 18.502 μM) was “likewise arrested the cells”.
Take `CC(=O)OCON=[N+]([O-])NCC(C)C` [O^2-(acetoxymethyl)-1-(iso-butylamino)diazen-1-ium-1,2-diolate]: the effect on proliferation entry in data set [9] and in data set [10] was “reduced the proliferation” in each case.
